High-throughput results (PubChem)
Rows were chosen to be rich in hits. Some 1.8% of all compounds tested hit in one or more screens of this group.
GRK2 aptamer HTS: compounds blocking aptamer binding on GRK2 – biochemical, human GRK2, bead flow cytometry, HTS, primary screen; inhibition of aptamer binding, % at 10 µM; AID 488847, 2010; 330,000 compounds, 0.59% hits; FAM-aptamer displacement from GRK2; Beta-adrenergic receptor kinase 1 (Homo sapiens), P25098;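 active = inhibition of aptamer binding above 40%, roughly 3 SD of noise, on plates passing a quality check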;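 also: median bead fluorescence of bound FAM aptamer so fluorescent compounds give negative values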
DDE Tn7 FP inh: inhibitors of Tn7 peptide binding to fibrin DD(E), primary screen, biochemical, fluorescence polarization, human fibrin, Tn7 probe. Fibrinogen beta chain (Homo sapiens), P02675. FP displacement of FITC-Tn7 peptide from fibrin DD(E); 0% = median of compound wells per plate. inhibition, % at 8.3 µM. 370,000 compounds, 0.13% hits. AID 720508, 2013;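 active = inhibition above the mean of compounds falling within the control limits plus 3 SD of them, cut at about 14% in these data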
Target sequence (P02675 whole entry, looked up): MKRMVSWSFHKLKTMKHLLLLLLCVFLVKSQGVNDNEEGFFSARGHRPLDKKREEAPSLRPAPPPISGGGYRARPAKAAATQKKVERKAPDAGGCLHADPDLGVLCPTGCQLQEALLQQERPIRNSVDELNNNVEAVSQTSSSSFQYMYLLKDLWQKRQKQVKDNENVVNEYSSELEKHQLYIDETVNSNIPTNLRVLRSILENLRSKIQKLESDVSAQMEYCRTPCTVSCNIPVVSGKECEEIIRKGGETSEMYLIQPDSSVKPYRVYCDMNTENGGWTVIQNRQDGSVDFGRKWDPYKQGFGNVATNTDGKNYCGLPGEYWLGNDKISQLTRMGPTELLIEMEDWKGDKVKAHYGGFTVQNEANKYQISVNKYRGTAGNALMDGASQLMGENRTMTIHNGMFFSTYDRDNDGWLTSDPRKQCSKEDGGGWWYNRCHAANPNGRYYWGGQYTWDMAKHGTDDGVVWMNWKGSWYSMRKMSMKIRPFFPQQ
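Assay system: Human clot-derived fibrin DD(E) complex | Buffer or medium: Tris/NaCl/CaCl2 buffer, pH 7.8 | Repeats: One replicate per compound | Benchmarks: Aha-Tn7 high control | Measure: % inhibition scaled between sample-field median and high-control FP | Schedule: 10 min plus 3 h, room temperature | Signal: Fluorescence polarization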
ARNT-TACC3 inh: disruptors of ARNT/TACC3 protein interaction, primary screen, biochemical, AlphaScreen, single concentration | 390,000 compounds, 0.66% hits | AID 623870, 2012 | inhibition, % at 9.99 µM | AlphaScreen His-ARNT PAS-B/GST-TACC3 binding, luminescence; TACC3 fragment carries E629A point mutation | Transforming acidic coiled-coil-containing protein 3 (Homo sapiens), Q9Y6A5;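 active = mean inhibition of replicates at least 50% and at least half of replicates each reaching 50%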
CAL PDZ FP-1: untagged CAL PDZ binding inhibitors, primary screen, biochemical, fluorescence polarization, HTS. Golgi-associated PDZ and coiled-coil motif-containing protein (Homo sapiens), Q9HD26. purified CAL PDZ, TMR-peptide fluorescence polarization, 1 h. inhibition, % at 24.9 µM. 300,000 compounds, 0.92% hits. AID 602252, 2012;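 active = mean inhibition of at least 30% with at least half of replicates also reaching 30%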
Tn6 DDE FP: inhibitors of Tn6 peptide binding to fibrin DD(E), primary screen, biochemical, fluorescence polarization, human fibrin, Tn6 probe. 370,000 compounds, 0.21% hits. Fibrinogen beta chain (Homo sapiens), P02675. Fibrin DD(E) TRITC-Tn6 fluorescence polarization displacement. inhibition, % at 8.3 µM. AID 720509, 2013;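 active = inhibition above a per-campaign cutoff: mean of compounds within control limits plus 3 SD, cut at about 15% in these data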
CAL PDZ FP-2: CAL PDZ peptide-binding inhibitors, primary screen, biochemical, fluorescence polarization, Cer-tagged CAL PDZ, HTS; Golgi-associated PDZ and coiled-coil motif-containing protein (Homo sapiens), Q9HD26; purified CAL PDZ, TMR-peptide fluorescence polarization, 1 h; inhibition, % at 20 µM; 330,000 compounds, 0.02% hits; AID 504414, 2011;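 active = highest replicate inhibition of at least 40%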
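Assay system – tagged CAL PDZ protein CerCALP, purified · Timing – 1 h at RT · Compound – single point, 20 µM · Measured by – fluorescence polarization from S- and P-plane intensities, G-factor corrected · Evaluation – inhibition from polarization loss · Probe or stimulus – TMR reporter peptide T*-PRC34 · Buffer or medium – pH 7.4 phosphate-saline buffer, reducing agent, detergent, IgG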
Large screens that a line does not name were inactive.

Cc1ccc(NC(=O)c2ccc(CN3CCc4ccccc4C3)cc2)cc1	none
O=C(NCc1cccnc1)c1ccc(Cn2c(=S)[nH]c3ccc(Br)cc3c2=O)cc1	CAL PDZ FP-1 active
CO[C@@H]1CN(C)C(=O)c2ccc(NC(=O)c3ccccc3F)cc2OC[C@H](C)N(CC2CCOCC2)C[C@@H]1C	none (no result: GRK2 aptamer HTS, DDE Tn7 FP inh, CAL PDZ FP-1, Tn6 DDE FP, CAL PDZ FP-2)
C[C@@H]1CN([C@@H](C)CO)C(=O)c2cccc(NC(=O)Nc3ccc(C(F)(F)F)cc3)c2O[C@H]1CN(C)Cc1ccc(Cl)c(Cl)c1	none (no result: GRK2 aptamer HTS, DDE Tn7 FP inh, CAL PDZ FP-1, Tn6 DDE FP, CAL PDZ FP-2)
Cc1c(C(=O)N2CCCCC2)c(S(=O)(=O)NCc2ccc(Cl)cc2)c(C)n1C	CAL PDZ FP-1 77
CCCCCCCC1CC(CSC(=N)N)OC1=O (stereo not given)	none
COC(=O)c1sccc1NC(=O)CC1NCCNC1=O (stereo not given)	CAL PDZ FP-1 130
Cn1c(N2CCN(C(=O)NCc3ccccc3)CC2)nc2ccccc21	none
CN(C(=O)COC(=O)c1cc([N+](=O)[O-])ccc1Cl)c1ccccc1	none
O=C(Nc1nccs1)c1ccccc1N=Cc1ccccc1	CAL PDZ FP-1 58.8
C[C@@H]1CCCCO[C@@H](CN(C)C(=O)CCCN(C)C)[C@H](C)CN([C@H](C)CO)C(=O)c2cc(N(C)C)ccc2O1	none (no result: GRK2 aptamer HTS, DDE Tn7 FP inh, CAL PDZ FP-1, Tn6 DDE FP, CAL PDZ FP-2)
CCNC(=S)N(CCN(C)C)Cc1cc2cc3c(cc2[nH]c1=O)OCO3	CAL PDZ FP-1 84 (no result: CAL PDZ FP-2)
Cc1noc(C)c1NC(=O)N(C)C[C@@H]1Oc2c(NS(=O)(=O)c3ccccc3)cccc2C(=O)N([C@@H](C)CO)C[C@H]1C	none (no result: GRK2 aptamer HTS, DDE Tn7 FP inh, CAL PDZ FP-1, Tn6 DDE FP, CAL PDZ FP-2)
COc1cc2c(cc1OC)CN(C(=S)Nc1ccccc1Cl)CC2	CAL PDZ FP-1 68 (no result: CAL PDZ FP-2)
CCn1c(SCC(=O)Nc2cc(NC(C)=O)ccc2OC)nnc1-c1ccccn1	ARNT-TACC3 inh 49.6
Cn1cnc(S(=O)(=O)N2CC[C@@H]3[C@H]2c2cc(-c4ccccc4)ccc2N[C@@H]3CO)c1	none (no result: GRK2 aptamer HTS, DDE Tn7 FP inh, CAL PDZ FP-1, Tn6 DDE FP, CAL PDZ FP-2)
O=C(CCN1C(=O)/C(=C/c2cccs2)SC1=S)N1CCCCC1	CAL PDZ FP-1 85
CCN(CC)c1ccc(/C=N/N=C(N)N)c(O)c1	ARNT-TACC3 inh 48
C[C@H](CO)N1C[C@H](C)[C@H](CN(C)C(=O)NC2CCCCC2)Oc2c(NS(=O)(=O)c3cn(C)cn3)cccc2C1=O	none (no result: GRK2 aptamer HTS, DDE Tn7 FP inh, CAL PDZ FP-1, Tn6 DDE FP, CAL PDZ FP-2)
COCCCNC(=S)N(CCCO)Cc1cc2cc3c(cc2[nH]c1=O)OCCO3	CAL PDZ FP-1 42
O=S1(=O)C[C@H](N2CCC(Cc3ccccc3)CC2)[C@@H](COCc2ccccc2)N1	none (no result: GRK2 aptamer HTS, ARNT-TACC3 inh, CAL PDZ FP-1, CAL PDZ FP-2)
Cc1ccnc2c1ccc1cccnc12	ARNT-TACC3 inh 63 (no result: GRK2 aptamer HTS)
COc1cccc(/C=C2\SC(=S)N(CCCC(=O)N3CCCC3)C2=O)c1	GRK2 aptamer HTS 55
Cc1ccc(NC(=S)Nn2cnnc2)cc1	none (no result: ARNT-TACC3 inh)
Cc1c(OC(C)C(=O)NCCN2CCOCC2)ccc2c3c(c(=O)oc12)CCCC3 (stereo not given)	CAL PDZ FP-1 67.0
O=C(CNc1cccc(S(=O)(=O)N2CCCCCC2)c1)Nc1cccc([N+](=O)[O-])c1	ARNT-TACC3 inh 50
CC(=O)C1=NOC(CNC(=O)c2c(-c3ccccc3Cl)noc2C)C1 (stereo not given)	CAL PDZ FP-1 45
CCCN1CCc2c(sc(NC(=O)CCS(=O)(=O)c3ccccc3)c2C(N)=O)C1	none (no result: ARNT-TACC3 inh)
CO[C@H]1CN(C)C(=O)c2cc(NC(=O)C3CC3)ccc2OC[C@H](C)N(CCC(F)(F)F)C[C@@H]1C	none (no result: GRK2 aptamer HTS, DDE Tn7 FP inh, CAL PDZ FP-1, Tn6 DDE FP, CAL PDZ FP-2)
COc1cc(C(C2=C(O)CC(C)(C)CC2=O)C2C(=O)CC(C)(C)CC2=O)cc(OC)c1OC (stereo not given)	none
CC(=O)N1CCc2c(sc(NC(=O)Cc3ccc(C)cc3C)c2C#N)C1	none (no result: ARNT-TACC3 inh)
CCOC(=O)C1=CN(Cc2ccco2)S(=O)(=O)N(CC)C1c1ccc(C(F)(F)F)cc1 (stereo not given)	CAL PDZ FP-1 79
O=S(=O)(c1ccc(Cl)nc1)N1CCOCC1	ARNT-TACC3 inh 22.3
